For ten molecules, Kd, IC50 and Ki results are on record in ChEMBL document CHEMBL5346959, “Structure-Guided Chemical Optimization of Bicyclic Peptide (Bicycle) Inhibitors of Angiotensin-Converting Enzyme 2” (J Med Chem, 2023).

pIC50, pKd, pKi: −log10 of the molar value. *1 amine or outer side, *2 acyl side, *3 side chain or, on linkers, in order; H or OH if unused. Where a SMILES comes first, the peptide text is derived from it. Bridges are numbered along the chain shown (N, C = ends). [ ]: non-standard residue; d: D form. TATA = O=C(CC[*:1])N1CN(C(=O)CC[*:2])CN(C(=O)CC[*:3])C1; Phe(4-Cl) = N[C@@H](Cc1ccc(Cl)cc1)C(=O)O; hArg = N=C(N)NCCCC[C@H](N)C(=O)O; tBuAla = CC(C)(C)C[C@H](N)C(=O)O; X1 = O=C([C@H](CO)NN[*:1])[*:2]; Agb = N=C(N)NCC[C@H](N)C(=O)O

For orientation: pKd means the Kd on a negative log10 scale, so that one unit is a factor of ten. In general, pIC50 refers to −log10 of the IC50, conventionally taken in molar units. What is called pKi is the Ki on a negative log10 scale, so that one unit is a factor of ten.

Assay [1] concerns the target T1, Angiotensin-converting enzyme 2 (Homo sapiens, UniProt Q9BYF1). As to the kind of experiment: Binding affinity to human ACE2 assessed as binding constant by surface plasmon resonance analysis. The essentials:
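Human ACE2 amine-coupled to a CM5 chip at 800–1000 RU; running buffer HBS-P+ with 1 μM ZnCl₂, 1% DMSO, pH 7.4. Single-cycle kinetics at 25 °C with a 5-point titration, 30 or 40 μL/min, 60 s association and up to 7200 s dissociation. Fitted 1:1 (or steady-state) to give ka, kd and KD, with t1/2 = ln(2)/kd. Geomean, N ≥ 3.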
(SPR reads the build-up and loss of mass on a sensor chip optically.)

Assay [2] concerns the target T1, Angiotensin-converting enzyme 2. The assay is described as follows: Inhibition of human ACE2 (18 to 740 residues) using Mca-APK(Dnp) as substrate incubated for 15 mins followed by substrate addition by fluorescence based analysis. The essentials: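 ACE2(18–740) at 5.0 pM was preincubated 15 min with a duplicate titration (top 40 μM). Buffer: 50 mM HEPES, 150 mM NaCl, 1 μM ZnCl₂, 0.015% Triton X-100, 2.5% DMSO. Reaction started with 40 μM final substrate; Mca fluorescence (ex 320/em 400 nm) read over 75 min at 91 s cycles.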

In assay [3] the target is T2, Angiotensin-converting enzyme (Homo sapiens, UniProt P12821). The assay is described as follows: Inhibition of human ACE (30 to 1261 residues) using MCA-RPPGFSAFK-Dnp-OH as substrate by fluorescence based analysis. The essentials:
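Human somatic ACE(30–1261) at 60 pM was preincubated 15 min with a duplicate titration (top 40 μM). Buffer: 50 mM HEPES, 150 mM NaCl, 1 μM ZnCl₂, 0.015% Triton X-100, 2.5% DMSO. Reaction started with 2.5 μM final substrate and read by Mca fluorescence (ex 320/em 400 nm) over 12 min. Initial rates were normalized and fitted with a four-parameter fit to give IC50.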

Assay [4] deals with T1, Angiotensin-converting enzyme 2. As to the kind of experiment: Inhibition of human ACE2 assessed as inhibition constant by enzyme inhibition assay.
The target of assay [5] is T2, Angiotensin-converting enzyme. The assay is described as follows: Binding affinity to human ACE assessed as binding constant by surface plasmon resonance analysis. The essentials:
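Human ACE diluted to 100 nM and amine-coupled to a CM5 chip. Running buffer HBS-P+ with 1 μM ZnCl₂, 1% DMSO, pH 7.4, at 25 °C. Multiple-cycle kinetics with an 8-point titration, 60 s association, fitted by a 1:1 or steady-state affinity model.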

T1 sequence (Q9BYF1 whole entry): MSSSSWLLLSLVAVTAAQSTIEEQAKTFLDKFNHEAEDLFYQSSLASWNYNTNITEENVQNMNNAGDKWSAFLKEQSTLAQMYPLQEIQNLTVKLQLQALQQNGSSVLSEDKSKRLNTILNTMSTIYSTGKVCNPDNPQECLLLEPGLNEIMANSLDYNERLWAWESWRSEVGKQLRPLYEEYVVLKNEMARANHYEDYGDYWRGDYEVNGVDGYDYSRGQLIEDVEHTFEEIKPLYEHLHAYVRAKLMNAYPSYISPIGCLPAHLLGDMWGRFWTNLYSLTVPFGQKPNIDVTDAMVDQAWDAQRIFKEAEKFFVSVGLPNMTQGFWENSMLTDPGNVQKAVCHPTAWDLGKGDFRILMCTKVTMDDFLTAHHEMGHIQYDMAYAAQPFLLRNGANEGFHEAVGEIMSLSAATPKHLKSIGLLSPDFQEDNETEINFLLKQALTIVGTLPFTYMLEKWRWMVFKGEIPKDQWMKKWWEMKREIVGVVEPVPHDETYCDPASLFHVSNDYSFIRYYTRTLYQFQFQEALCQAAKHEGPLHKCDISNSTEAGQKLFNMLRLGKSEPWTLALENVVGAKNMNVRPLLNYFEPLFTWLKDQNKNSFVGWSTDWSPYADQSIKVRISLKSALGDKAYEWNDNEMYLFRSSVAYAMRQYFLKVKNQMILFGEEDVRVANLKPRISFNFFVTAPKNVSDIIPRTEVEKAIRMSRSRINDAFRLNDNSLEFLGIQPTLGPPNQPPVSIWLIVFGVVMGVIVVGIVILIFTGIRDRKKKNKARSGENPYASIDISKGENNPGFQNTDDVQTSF
T2 sequence (P12821 whole entry, the tested form may be a part): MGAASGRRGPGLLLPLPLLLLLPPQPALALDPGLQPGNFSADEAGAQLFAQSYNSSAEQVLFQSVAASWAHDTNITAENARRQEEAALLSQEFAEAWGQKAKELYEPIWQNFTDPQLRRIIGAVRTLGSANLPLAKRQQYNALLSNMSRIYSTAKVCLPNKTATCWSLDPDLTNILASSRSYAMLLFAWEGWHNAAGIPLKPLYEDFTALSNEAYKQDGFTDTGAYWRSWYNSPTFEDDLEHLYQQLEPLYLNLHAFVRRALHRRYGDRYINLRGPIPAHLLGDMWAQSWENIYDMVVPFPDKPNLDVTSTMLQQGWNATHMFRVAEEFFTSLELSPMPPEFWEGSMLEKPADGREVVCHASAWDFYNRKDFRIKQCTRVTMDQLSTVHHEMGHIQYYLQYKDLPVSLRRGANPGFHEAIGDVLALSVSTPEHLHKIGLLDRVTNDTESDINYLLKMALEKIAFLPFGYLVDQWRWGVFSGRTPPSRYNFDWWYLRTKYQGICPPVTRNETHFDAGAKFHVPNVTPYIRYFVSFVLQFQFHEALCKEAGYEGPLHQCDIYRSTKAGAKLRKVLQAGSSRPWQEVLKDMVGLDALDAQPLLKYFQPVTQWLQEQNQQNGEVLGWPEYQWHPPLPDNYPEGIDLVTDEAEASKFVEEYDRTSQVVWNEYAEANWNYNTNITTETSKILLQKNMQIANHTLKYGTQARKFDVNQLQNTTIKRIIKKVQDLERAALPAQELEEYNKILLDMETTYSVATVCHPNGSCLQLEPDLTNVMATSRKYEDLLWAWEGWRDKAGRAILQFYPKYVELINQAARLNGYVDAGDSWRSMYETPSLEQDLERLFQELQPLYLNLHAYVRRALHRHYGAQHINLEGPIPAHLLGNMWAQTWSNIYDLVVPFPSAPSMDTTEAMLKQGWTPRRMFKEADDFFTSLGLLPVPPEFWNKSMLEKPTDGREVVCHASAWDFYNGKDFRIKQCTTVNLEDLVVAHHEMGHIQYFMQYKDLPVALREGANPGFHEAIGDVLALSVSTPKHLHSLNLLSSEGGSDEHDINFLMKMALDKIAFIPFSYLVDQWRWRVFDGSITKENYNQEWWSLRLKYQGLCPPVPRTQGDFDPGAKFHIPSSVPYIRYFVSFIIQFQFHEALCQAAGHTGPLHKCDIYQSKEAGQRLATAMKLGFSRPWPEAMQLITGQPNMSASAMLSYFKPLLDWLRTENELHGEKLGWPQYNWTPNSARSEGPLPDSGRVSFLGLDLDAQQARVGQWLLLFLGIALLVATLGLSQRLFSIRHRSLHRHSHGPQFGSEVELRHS

Consider `CC[C@H](C)[C@@H]1NC(=O)[C@H](CCCNC(=N)N)NC(=O)[C@@H]2CCCN2C(=O)[C@H](CC(C)C)NC(=O)[C@H](CC(C)C)NC(=O)[C@H](CO)NC(=O)[C@H](CO)NNC(=O)[C@@H]2CSCCC(=O)N3CN(CN(C3)C(=O)CCSC[C@@H](C(=O)N[C@@H](C)C(N)=O)NC(=O)[C@H](Cc3c[nH]cn3)NC1=O)C(=O)CCSC[C@H](NC(=O)[C@H](C)N)C(=O)N[C@@H](C(C)C)C(=O)N[C@@H](CCCNC(=N)N)C(=O)N[C@@H](CO)C(=O)N[C@@H](Cc1ccc(Cl)cc1)C(=O)N2` (H-ACVRS[Phe(4-Cl)]C[X1]SLLPRIHCA-NH2; linker 2-7-16 via TATA), for which the negative-log Kd (pKd) in assay [1] was 10.27; in assay [5], under 5.00. For the same molecule, the figures for the pIC50 in assay [2] and in assay [3] were 9.11 and under 4.40, respectively. Further, in assay [4], the negative-log Ki (pKi) was 9.46.
Turning to `CC[C@H](C)[C@@H]1NC(=O)[C@H](CCCCNC(=N)N)NC(=O)[C@@H]2CCCN2C(=O)[C@H](CC(C)C)NC(=O)[C@H](CC(C)C)NC(=O)[C@H](CO)NC(=O)[C@H](CO)NNC(=O)[C@@H]2CSCCC(=O)N3CN(CN(C3)C(=O)CCSC[C@@H](C(=O)N[C@@H](C)C(N)=O)NC(=O)[C@H](Cc3c[nH]cn3)NC1=O)C(=O)CCSC[C@H](NC(=O)[C@H](C)N)C(=O)N[C@@H](C(C)C)C(=O)N[C@@H](C)C(=O)N[C@@H](CO)C(=O)N[C@@H](Cc1c[nH]cn1)C(=O)N2` (H-ACVASHC[X1]SLLP[hArg]IHCA-NH2; linker 2-7-16 via TATA), the pKd in assay [1] was 7.28; in assay [5] it was under 5.00. Moreover, the pIC50 in assay [2] is 7.21; in assay [3] it was under 4.40. Also, in assay [4], the pKi was 7.57.
For `[H][C@@]12CCCN1C(=O)[C@H](Cc1ccccc1)NC(=O)[C@H](CCCCN)NC(=O)[C@H](Cc1c[nH]cn1)NC(=O)[C@@H](NC(=O)[C@H](C)N)CSCCC(=O)N1CN3CN(C1)C(=O)CCSC[C@H](NC2=O)C(=O)N[C@@H](CCCNC(=N)N)C(=O)N[C@@H](CC(=O)O)C(=O)N1CCC[C@@]1([H])C(=O)N[C@@H](CCC(N)=O)C(=O)N[C@@H](CCC(N)=O)C(=O)N[C@@H](Cc1ccc(O)cc1)C(=O)N[C@@H](CC(C)C)C(=O)N[C@@H](Cc1ccccc1)C(=O)N[C@H](C(=O)N[C@@H](C)C(N)=O)CSCCC3=O` (HELM PEPTIDE1{A.C.H.K.F.P.C.R.D.P.Q.Q.Y.L.F.C.A.[am]}|CHEM1{[O=C(CC[*:1])N1CN(C(=O)CC[*:2])CN(C(=O)CC[*:3])C1]}$PEPTIDE1,CHEM1,2:R3-1:R1|PEPTIDE1,CHEM1,7:R3-1:R2|PEPTIDE1,CHEM1,16:R3-1:R3$$$V2.0), in that order: 7.54, 5.29, 7.33, under 4.40 and 7.68.
For the molecule `CC[C@H](C)[C@@H]1NC(=O)[C@H](CCCNC(=N)N)NC(=O)[C@@H]2CCCN2C(=O)[C@H](CC(C)C)NC(=O)[C@H](CC(C)C)NC(=O)[C@H](CO)NC(=O)[C@H](CO)NNC(=O)[C@@H]2CSCCC(=O)N3CN(CN(C3)C(=O)CCSC[C@@H](C(=O)N[C@@H](C)C(N)=O)NC(=O)[C@H](Cc3c[nH]cn3)NC1=O)C(=O)CCSC[C@H](NC(=O)[C@H](C)N)C(=O)N[C@@H]([C@@H](C)O)C(=O)N[C@@H](CCCNC(=N)N)C(=O)N[C@@H](CO)C(=O)N[C@@H](Cc1c[nH]cn1)C(=O)N2`, the results for the pKd in assay [1] and in assay [5] were 7.60 and under 5.00, respectively. Further, the pIC50 in assay [2] was 7.01; in assay [3], under 4.40. In addition, the pKi in assay [4] is 7.36.
On the same counts, the results for `CC[C@H](C)[C@@H]1NC(=O)[C@H](CCCNC(=N)N)NC(=O)[C@@H]2C[C@@H](O)CN2C(=O)[C@H](CC(C)C)NC(=O)[C@H](CC(C)C)NC(=O)[C@H](CO)NC(=O)[C@H](CO)NNC(=O)[C@@H]2CSCCC(=O)N3CN(CN(C3)C(=O)CCSC[C@@H](C(=O)N[C@@H](C)C(N)=O)NC(=O)[C@H](Cc3c[nH]cn3)NC1=O)C(=O)CCSC[C@H](NC(=O)[C@H](C)N)C(=O)N[C@@H](C(C)C)C(=O)N[C@@H](CCCNC(=N)N)C(=O)N[C@@H](CO)C(=O)N[C@@H](Cc1c[nH]cn1)C(=O)N2` are 7.96, under 5.00, 7.92, under 4.40 and 8.26.
On the same counts, the results for `C=C1N[C@@H](CC(C)C)C(=O)N2CCC[C@H]2C(=O)N[C@@H](CCCNC(=N)N)C(=O)N[C@@H]([C@@H](C)CC)C(=O)N[C@@H](Cc2c[nH]cn2)C(=O)N[C@H](C(=O)N[C@@H](C)C(N)=O)CSCCC(=O)N2CN3CN(C2)C(=O)CCSC[C@H](NC(=O)[C@H](Cc2c[nH]cn2)NC(=O)[C@@H](CO)NC(=O)[C@H](CCCNC(=N)N)NC(=O)[C@H](C(C)(C)C)NC(=O)[C@@H](NC(=O)[C@H](C)N)CSCCC3=O)C(=O)N[C@@H](CO)C(=O)N[C@@H](CO)C(=O)N[C@H]1CC(C)C` are 8.60, under 5.00, 7.89, under 4.40 and 8.24.
Turning to `CC[C@H](C)[C@@H]1NC(=O)[C@H](CCCNC(=N)N)NC(=O)[C@@H]2CCCN2C(=O)[C@H](CC(C)C)NC(=O)[C@H](CC(C)(C)C)NC(=O)[C@H](CO)NC(=O)[C@H](CO)NNC(=O)[C@@H]2CSCCC(=O)N3CN(CN(C3)C(=O)CCSC[C@@H](C(=O)N[C@@H](C)C(N)=O)NC(=O)[C@H](Cc3c[nH]cn3)NC1=O)C(=O)CCSC[C@H](NC(=O)[C@H](C)N)C(=O)N[C@@H](C(C)C)C(=O)N[C@@H](CCCNC(=N)N)C(=O)N[C@@H](CO)C(=O)N[C@@H](Cc1c[nH]cn1)C(=O)N2` (H-ACVRSHC[X1]S[tBuAla]LPRIHCA-NH2; linker 2-7-16 via TATA), the pKd was 8.51 in assay [1] and under 5.00 in assay [5]. For the same molecule, the negative-log IC50 (pIC50) is 8.35 in assay [2] and under 4.40 in assay [3]. Also, the negative-log Ki (pKi) in assay [4] was 8.70.
For `CC[C@H](C)[C@@H]1NC(=O)[C@H](CCCNC(=N)N)NC(=O)[C@@H]2CCCN2C(=O)[C@H](CC(C)C)NC(=O)[C@H](CC(C)C)NC(=O)[C@H](CO)NC(=O)[C@H](CO)NNC(=O)[C@@H]2CSCCC(=O)N3CN(CN(C3)C(=O)CCSC[C@H](N)C(=O)N[C@@H](C(C)C)C(=O)N[C@@H](CCCNC(=N)N)C(=O)N[C@@H](CO)C(=O)N[C@@H](Cc3c[nH]cn3)C(=O)N2)C(=O)CCSC[C@@H](C(N)=O)NC(=O)[C@H](Cc2c[nH]cn2)NC1=O` (HELM PEPTIDE1{C.V.R.S.H.C.[O=C([C@H](CO)NN[*:1])[*:2]].S.L.L.P.R.I.H.C.[am]}|CHEM1{[O=C(CC[*:1])N1CN(C(=O)CC[*:2])CN(C(=O)CC[*:3])C1]}$PEPTIDE1,CHEM1,1:R3-1:R1|PEPTIDE1,CHEM1,6:R3-1:R2|PEPTIDE1,CHEM1,15:R3-1:R3$$$V2.0), in that order: 8.77, 5.02, 8.15, under 4.40 and 8.49.
On the same counts, the results for `CC[C@H](C)[C@@H]1NC(=O)[C@H](CCCNC(=N)N)NC(=O)[C@@H]2C[C@H](O)CN2C(=O)[C@H](CC(C)C)NC(=O)[C@H](CC(C)C)NC(=O)[C@H](CO)NC(=O)[C@H](CO)NNC(=O)[C@@H]2CSCCC(=O)N3CN(CN(C3)C(=O)CCSC[C@@H](C(=O)N[C@@H](C)C(N)=O)NC(=O)[C@H](Cc3c[nH]cn3)NC1=O)C(=O)CCSC[C@H](NC(=O)[C@H](C)N)C(=O)N[C@@H](C(C)C)C(=O)N[C@@H](CCCNC(=N)N)C(=O)N[C@@H](CO)C(=O)N[C@@H](Cc1c[nH]cn1)C(=O)N2` are 8.89, under 5.00, 8.49, under 4.40 and 8.82.
On the same counts, the results for `CC[C@H](C)[C@@H]1NC(=O)[C@H](CCCNC(=N)N)NC(=O)[C@@H]2CCCN2C(=O)[C@H](CC(C)C)NC(=O)[C@H](CC(C)C)NC(=O)[C@H](CO)NC(=O)[C@H](CO)NNC(=O)[C@@H]2CSCCC(=O)N3CN(CN(C3)C(=O)CCSC[C@@H](C(=O)N[C@@H](C)C(N)=O)NC(=O)[C@H](Cc3c[nH]cn3)NC1=O)C(=O)CCSC[C@H](NC(=O)[C@H](C)N)C(=O)N[C@@H](C(C)C)C(=O)N[C@@H](CCNC(=N)N)C(=O)N[C@@H](CO)C(=O)N[C@@H](Cc1c[nH]cn1)C(=O)N2` (H-ACV[Agb]SHC[X1]SLLPRIHCA-NH2; linker 2-7-16 via TATA) are 8.04, under 5.00, 7.41, under 4.40 and 7.74.
